# Test results from ChEMBL document CHEMBL1123956, “Nitrosoureido nucleosides as potential inhibitors of nucleotide biosynthesis” (J Med Chem, 1988).
# pIC50: −log10 of the molar value. Values joined by “and” are separate entries in the source; they are usually repeats but may differ in a detail not shown here. Identical values can stand only once.
# Columns and labels:
# L1210 [1] = assay: Inhibition of proliferation of L1210 cells; assay type: functional, cell-based; settings: Mus musculus, read-out: I50
# Method in brief: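 L1210 cells in suspension culture with drug for 48 h. I50 was the concentration giving 50% inhibition of proliferation relative to controls.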
# HEp-2 = assay: Inhibition of colony formation of H.Ep-2 cells; assay type: functional, cell-based; settings: Homo sapiens, read-out: I50
# Method in brief: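 H.Ep.-2 cells exposed to drug over a 12-day period. Colony formation was scored against untreated controls, and I50 was taken as the concentration giving 50% inhibition.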
# Mus musculus [2] = assay: Percent increase in life span of p388 leukemia induced mice was determined at a dose of 100 mg/kg upon ip administration on days 1-5; assay type: functional; settings: route intraperitoneal
# Method in brief: (§1)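 Mice implanted with 10⁶ P388 leukemia cells were dosed intraperitoneally once daily on days 1-5 after implant. Activity is expressed as % increase in life span, and 30-day survivors were recorded.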
# [3] = (§2) Half life was measured at pH 7; assay type: ADME
# Method in brief: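 Stability in pH 7 buffer, followed by HPLC; reported as half-life. The method is taken from an earlier paper.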
# Mus musculus [4] = assay: Percent increase in life span of p388 leukemia induced mice was determined at a dose of 200 mg/kg upon ip administration on days 1-5; assay type: functional; settings: route intraperitoneal; method in brief: as §1
# L1210 [5] = assay: percent synthesis of protein in L1210 cells when incubated with the compound for 18 hr uusing [3H]-L-Leu as radioligand; assay type: functional, Mus musculus
# Method in brief: (§3)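 Protein synthesis in L1210 suspension cultures preincubated with agent for 30 min or 18 h. [4,5-3H]-L-leucine was then added, and incorporation into protein was sampled hourly over 4 h. Values are 4-h incorporation as % of untreated control.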
# L1210 [6] = assay: Number of cells present measured with the Coulter counter(concuM); assay type: functional, Mus musculus
# Method in brief: (§4)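 L1210 suspension cultures with agent for 30 min or 18 h, then a further 4 h with radiolabelled precursor. Cells were counted by Coulter counter and expressed as R, the count relative to the initial cell number (R = 1.0). R < 1.0 means a fall below the starting number; R > 1.0 means proliferation.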
# L1210 [7] = assay: percent synthesis of DNA in L1210 cells when incubated with the compound for 30 min using […] as radioligand; assay type: functional, Mus musculus
# Method in brief: (§5)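 DNA synthesis in L1210 suspension cultures preincubated with agent for 30 min or 18 h. [3H]dThd was then added to the medium, and incorporation into DNA was sampled at 1-h intervals over 4 h. Values are for the 4-h labelling period, as % of untreated control.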
# L1210 [8] = assay: percent synthesis of DNA in L1210 cells when incubated with the compound for 18 h using […] as radioligand; assay type: functional, Mus musculus; method in brief: as §5
# L1210 [9] = assay: percent synthesis of RNA in L1210 cells when incubated with compound for 18 h using […] as radioligand; assay type: functional, Mus musculus
# Method in brief: (§6)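 RNA synthesis in L1210 suspension cultures preincubated with agent for 30 min or 18 h. [5-3H]Urd was then added, and incorporation into RNA was sampled hourly over 4 h. Values are 4-h incorporation as % of untreated control.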
# L1210 [10] = assay: percent synthesis of protein in L1210 cells when incubated with the compound for 30 min using [3H]L-Leu as radioligand; assay type: functional, Mus musculus; method in brief: as §3
# L1210 [11] = assay: Size distribution of cells; assay type: functional, Mus musculus
# Method in brief: (§7)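 L1210 suspension cultures with agent for 30 min or 18 h, then a 4-h labelling period. Size distribution was measured on a Model ZH Coulter Counter. The value is the instrument setting at the peak of cell size; higher settings mean larger cells.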
# L1210 [12] = assay: percent synthesis of protein in L1210 cells when incubated with the compound for 18 hr using [3H]-L-Leu as radioligand; assay type: functional, Mus musculus; method in brief: as §3
# L1210 [13] = assay: percent synthesis of RNA in L1210 cells when incubated with compound for 30 min using […] as radioligand; assay type: functional, Mus musculus; method in brief: as §6
# L1210 [14] = assay: Size distribution of cells (concuM); assay type: functional, Mus musculus; method in brief: as §7
# L1210 [15] = assay: percent synthesis of RNA in L1210 cells when incubated with compound for 18 h using […] as radioligand (conc umol); assay type: functional, Mus musculus; method in brief: as §6
# Mus musculus [16] = assay: Percent increase in life span of p388 leukemia induced mice was determined at a dose of 25 mg/kg upon ip administration on days 1-5; assay type: functional; settings: route intraperitoneal; method in brief: as §1
# L1210 [17] = assay: Number of cells present measured with the Coulter counter; assay type: functional, Mus musculus; method in brief: as §4
# [18] = as §2; assay type: ADME; remark: listed apart in the source
# Method in brief: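 Stability in pH 7 buffer, with decomposition followed by HPLC and the half-life taken from it.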
# L1210 [19] = assay: Number of cells present measured with the Coulter counter at 10 uM conc.; assay type: functional, Mus musculus; method in brief: as §4
# L1210 [20] = assay: percent synthesis of protein in L1210 cells when incubated with the compound for 30 min using [3H]L-Leu as radioligand at 25 uM conc.; assay type: functional, Mus musculus; method in brief: as §3
# L1210 [21] = assay: percent synthesis of protein in L1210 cells when incubated with the compound for 30 min using [3H]L-Leu as radioligand at 10 uM conc.; assay type: functional, Mus musculus; method in brief: as §3
# L1210 [22] = assay: percent synthesis of DNA in L1210 cells when incubated with the compound for 30 min using […] as radioligand at 50 uM conc.; assay type: functional, Mus musculus; method in brief: as §5
# L1210 [23] = assay: Number of cells present measured with the Coulter counter at 50 uM conc.; assay type: functional, Mus musculus; method in brief: as §4
# L1210 [24] = assay: percent synthesis of protein in L1210 cells when incubated with the compound for 18 hr using [3H]-L-Leu as radioligand at 25 uM conc.; assay type: functional, Mus musculus; method in brief: as §3
# L1210 [25] = assay: Size distribution of cells at 25 uM conc.; assay type: functional, Mus musculus; method in brief: as §7
# L1210 [26] = assay: Number of cells present measured with the Coulter counter at 25 uM conc.; assay type: functional, Mus musculus; method in brief: as §4
# L1210 [27] = assay: percent synthesis of DNA in L1210 cells when incubated with the compound for 30 min using […] as radioligand at 10 uM conc.; assay type: functional, Mus musculus; method in brief: as §5
# L1210 [28] = assay: percent synthesis of RNA in L1210 cells when incubated with compound for 30 min using [3H]dThd as radioligand at 50 uM conc.; assay type: functional, Mus musculus; settings: in the assay text read “[5-3H]Urd” for “[3H]dThd”; method in brief: as §6
# L1210 [29] = assay: percent synthesis of DNA in L1210 cells when incubated with the compound for 18 h using [3H]dUrd as radioligand at 10 uM conc.; assay type: functional, Mus musculus; settings: in the assay text read “[3H]dThd” for “[3H]dUrd”; method in brief: as §5
# L1210 [30] = assay: percent synthesis of DNA in L1210 cells when incubated with the compound for 18 hr using […] as radioligand at 25 uM conc.; assay type: functional, Mus musculus; method in brief: as §5
# L1210 [31] = assay: Size distribution of cells at 10 uM conc.; assay type: functional, Mus musculus; method in brief: as §7
# L1210 [32] = assay: Size distribution of cells at 50 uM conc.; assay type: functional, Mus musculus; method in brief: as §7
# L1210 [33] = assay: percent synthesis of protein in L1210 cells when incubated with the compound for 18 hr using [3H]-L-Leu as radioligand at 50 uM conc.; assay type: functional, Mus musculus; method in brief: as §3
# L1210 [34] = assay: percent synthesis of RNA in L1210 cells when incubated with compound for 18 hr using […] as radioligand at 25 uM conc.; assay type: functional, Mus musculus; method in brief: as §6
# L1210 [35] = assay: percent synthesis of DNA in L1210 cells when incubated with the compound for 18 h using […] as radioligand at 50 uM conc.; assay type: functional, Mus musculus; method in brief: as §5
# L1210 [36] = assay: percent synthesis of RNA in L1210 cells when incubated with compound for 30 min using […] as radioligand at 10 uM conc.; assay type: functional, Mus musculus; method in brief: as §6
# L1210 [37] = assay: percent synthesis of protein in L1210 cells when incubated with the compound for 18 hr using [3H]-L-Leu as radioligand at 10 uM conc.; assay type: functional, Mus musculus; method in brief: as §3
# L1210 [38] = assay: percent synthesis of RNA in L1210 cells when incubated with compound for 18 h using […] as radioligand at 10 uM conc.; assay type: functional, Mus musculus; method in brief: as §6
# L1210 [39] = assay: percent synthesis of RNA in L1210 cells when incubated with compound for 18 hr using […] as radioligand at 50 uM conc.; assay type: functional, Mus musculus; method in brief: as §6
# L1210 [40] = assay: percent synthesis of DNA in L1210 cells when incubated with the compound for 30 min using […] as radioligand at 25 uM conc.; assay type: functional, Mus musculus; method in brief: as §5
# L1210 [41] = assay: percent synthesis of protein in L1210 cells when incubated with the compound for 30 min using [3H]L-Leu as radioligand at 50 uM conc.; assay type: functional, Mus musculus; method in brief: as §3
# L1210 [42] = assay: percent synthesis of RNA in L1210 cells when incubated with compound for 30 min using [3H]dThd as radioligand at 25 uM conc.; assay type: functional, Mus musculus; settings: in the assay text read “[5-3H]Urd” for “[3H]dThd”; method in brief: as §6
compound,measurement,setting,value
CN(N=O)C(=O)Nc1ccc(NC(=O)C2OC(n3ccc(=O)[nH]c3=O)C(O)C2O)cc1 (stereo not drawn),pIC50,L1210 [1],< 4.05
same,pIC50,HEp-2,4.48
same,ILS at 100 mg/kg,Mus musculus [2],56%
same,half-life,[3],2 h
Cc1cn(C2CC(O)C(C(=O)NCCN(N=O)C(=O)Nc3ccccc3)O2)c(=O)[nH]c1=O (stereo not drawn),pIC50,L1210 [1],< 4.05
same,ILS at 200 mg/kg,Mus musculus [4],14%
same,pIC50,HEp-2,4.05
same,half-life,[3],0.7 h
O=NN(CCCl)C(=O)NCC1OC(n2ccc(=O)[nH]c2=O)CC1O (stereo not drawn),Control,L1210 [5],658%
same,pIC50,L1210 [1],4.92
same,Cell no,L1210 [6],0.54
same,Control,L1210 [7],98% and 103% and 100%
same,Control,L1210 [8],189% and 192% and 152%
same,Control,L1210 [9],554% and 276%
same,Control,L1210 [10],96% and 92% and 95%
same,Cell size,L1210 [11],60 and 82.5 and 75
same,Control,L1210 [12],474% and 254%
same,Control,L1210 [13],87% and 79% and 80%
same,Cell size,L1210 [14],67.5 and 65 and 82.5
same,Control,L1210 [15],455%
same,pIC50,HEp-2,4.85
same,ILS at 25 mg/kg,Mus musculus [16],191%
same,half-life,[3],4 h
same,Cell no,L1210 [17],1.06 and 1.08 and 1.09 and 0.77 and 0.99
O=NN(C(=O)NC1CCCCC1)C1CCCCC1,T1/2,[18],0.875 h
Cc1cn(C2CC(O)C(CNC(=O)N(CCCl)N=O)O2)c(=O)[nH]c1=O (stereo not drawn),Cell no,L1210 [19],1.08 and 1.21
same,Control,L1210 [20],99%
same,pIC50,L1210 [1],5.30
same,Control,L1210 [21],83%
same,Control,L1210 [22],85%
same,Cell no,L1210 [23],1.06 and 0.64
same,Control,L1210 [24],455%
same,Cell size,L1210 [25],57.5 and 80
same,Cell no,L1210 [26],1.08 and 0.92
same,Control,L1210 [27],108%
same,Control,L1210 [28],87%
same,Control,L1210 [29],145%
same,Control,L1210 [30],171%
same,pIC50,HEp-2,5.00
same,ILS at 25 mg/kg,Mus musculus [16],135%
same,Cell size,L1210 [31],60 and 80
same,Cell size,L1210 [32],55 and 85
same,Control,L1210 [33],597%
same,Control,L1210 [34],374%
same,Control,L1210 [35],147%
same,Control,L1210 [36],85%
same,Control,L1210 [37],257%
same,Control,L1210 [38],217%
same,half-life,[3],6 h
same,Control,L1210 [39],539%
same,Control,L1210 [40],98%
same,Control,L1210 [41],111%
same,Control,L1210 [42],88%
